For test [1], the target named is T1, P2Y purinoceptor 2 (Homo sapiens, UniProt P41231). The experiment in a line: Agonist activity at human recombinant P2Y2 receptor expressed in human 1321N1 cells using [3H]inositol as substrate assessed as [3H]inositol phosphate formation at 10 uM after 30 mins by liquid scintillation counting analysis. The test is classed as functional, cell-based. Put shortly: (§1)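 PLC activation measured in 1321N1 human astrocytoma cells stably expressing recombinant hP2Y2, hP2Y4 or hP2Y6 receptor; potency given as EC50 or % activation.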

Test [2] has as its target T2, P2Y purinoceptor 6 (Homo sapiens, UniProt Q15077). The experiment in a line: Agonist activity at human recombinant P2Y6 receptor expressed in human 1321N1 cells using [3H]inositol as substrate assessed as [3H]inositol phosphate formation after 30 mins by liquid scintillation counting analysis. The test is classed as functional, cell-based. An outline of the steps:
as §1

For test [3], the target named is T3, P2Y purinoceptor 4 (Homo sapiens, UniProt P51582). The experiment in a line: Agonist activity at human recombinant P2Y4 receptor expressed in human 1321N1 cells using [3H]inositol as substrate assessed as [3H]inositol phosphate formation at 10 uM after 30 mins by liquid scintillation counting analysis. It is filed as functional, cell-based. An outline of the steps: as §1

Test [4] deals with T3, P2Y purinoceptor 4. As to the kind of experiment: Agonist activity at human recombinant P2Y4 receptor expressed in human 1321N1 cells using [3H]inositol as substrate assessed as [3H]inositol phosphate formation after 30 mins by liquid scintillation counting analysis. It is filed as functional, cell-based. An outline of the steps: as §1
Test [5] deals with T1, P2Y purinoceptor 2. As to the kind of experiment: Agonist activity at human recombinant P2Y2 receptor expressed in human 1321N1 cells using [3H]inositol as substrate assessed as [3H]inositol phosphate formation after 30 mins by liquid scintillation counting analysis. It is filed as functional, cell-based. An outline of the steps: as §1
Test [6] is filed under the species Homo sapiens. As to the kind of experiment: Selectivity ratio of EC50 for human recombinant P2Y4 receptor to EC50 for human recombinant P2Y6 receptor.
The species entered for test [7] is Homo sapiens. The experiment in a line: Selectivity ratio of EC50 for human recombinant P2Y2 receptor to EC50 for human recombinant P2Y6 receptor.
The target of test [8] is T2, P2Y purinoceptor 6. The experiment in a line: Binding affinity to human recombinant P2Y6 receptor expressed in human 1321N1 cells at 400 nM after 60 mins by flow cytometry. It is filed as cell-based. In general terms: A flow cytometer gives signals particle by particle.

Experimental findings from ChEMBL document CHEMBL3217604, “4-Alkyloxyimino-cytosine nucleotides: tethering approaches to molecular probes for the P2Y6 receptor” (Medchemcomm, 2013) are described below.

Structures are written as SMILES. Active and inactive are the calls of the source. The rule behind the calls is not given here. Some results are limits rather than exact numbers.

T1 sequence (P41231 whole entry): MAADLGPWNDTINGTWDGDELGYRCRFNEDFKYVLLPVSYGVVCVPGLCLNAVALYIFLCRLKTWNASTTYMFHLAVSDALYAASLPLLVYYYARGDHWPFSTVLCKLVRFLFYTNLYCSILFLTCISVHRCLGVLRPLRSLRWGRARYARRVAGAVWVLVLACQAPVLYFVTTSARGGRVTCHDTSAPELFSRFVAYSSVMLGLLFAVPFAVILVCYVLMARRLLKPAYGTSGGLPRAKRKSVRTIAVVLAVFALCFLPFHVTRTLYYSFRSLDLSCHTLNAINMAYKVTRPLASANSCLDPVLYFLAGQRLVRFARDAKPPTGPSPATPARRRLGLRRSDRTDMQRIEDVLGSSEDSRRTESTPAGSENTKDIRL
T3 sequence (P51582 whole entry): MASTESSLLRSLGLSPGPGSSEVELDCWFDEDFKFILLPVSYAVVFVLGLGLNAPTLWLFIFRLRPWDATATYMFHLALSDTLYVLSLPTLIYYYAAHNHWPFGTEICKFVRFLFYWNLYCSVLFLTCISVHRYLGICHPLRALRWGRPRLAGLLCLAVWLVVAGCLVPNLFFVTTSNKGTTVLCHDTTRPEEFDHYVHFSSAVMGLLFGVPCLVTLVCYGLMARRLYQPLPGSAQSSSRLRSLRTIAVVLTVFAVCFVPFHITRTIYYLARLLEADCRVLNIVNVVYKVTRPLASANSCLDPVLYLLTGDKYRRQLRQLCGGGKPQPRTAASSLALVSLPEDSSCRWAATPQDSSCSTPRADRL
T2 sequence (Q15077 whole entry): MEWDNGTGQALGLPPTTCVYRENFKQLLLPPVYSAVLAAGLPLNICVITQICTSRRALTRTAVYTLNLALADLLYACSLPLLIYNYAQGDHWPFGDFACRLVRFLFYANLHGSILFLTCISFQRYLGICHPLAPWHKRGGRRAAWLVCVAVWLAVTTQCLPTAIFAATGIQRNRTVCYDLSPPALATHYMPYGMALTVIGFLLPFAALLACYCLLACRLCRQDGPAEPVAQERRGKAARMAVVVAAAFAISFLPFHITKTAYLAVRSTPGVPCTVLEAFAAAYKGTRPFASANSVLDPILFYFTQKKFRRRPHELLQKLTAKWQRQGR

For the compound `C#CCCOP(=O)(O)OP(=O)(O)OP(=O)(O)OC[C@H]1O[C@@H](n2cc/c(=N/OCc3ccccc3)[nH]c2=O)[C@H](O)[C@@H]1O`, the Activity at P2Y purinoceptor 2 [1] and on P2Y purinoceptor 4 [3] was less than 50% throughout. The EC50 (as a rule, the concentration that produces a half-maximal response) at P2Y purinoceptor 6 [2] is 1750 nM.

For `O=c1[nH]/c(=N\OCc2ccc([N+](=O)[O-])cc2)ccn1[C@@H]1O[C@H](COP(=O)(O)OP(=O)(O)O)[C@@H](O)[C@H]1O`, the figures for the EC50 on P2Y purinoceptor 4 [4], on P2Y purinoceptor 6 [2] and on P2Y purinoceptor 2 [5] were 2200 nM, 41 nM and 3300 nM, respectively.

Regarding `O=c1[nH]/c(=N\OCc2cccc(Br)c2)ccn1[C@@H]1O[C@H](COP(=O)(O)OP(=O)(O)O)[C@@H](O)[C@H]1O`, the EC50 on P2Y purinoceptor 4 [4] is greater than 10000 nM; on P2Y purinoceptor 6 [2], 39 nM; on P2Y purinoceptor 2 [5] it was 6200 nM. Besides, the Ratio EC50 was greater than 260 in the test filed under Homo sapiens [6] and 160 in the test listed under Homo sapiens [7].

On to `C#CCCC#Cc1cccc(CO/N=c2/ccn([C@@H]3O[C@H](COP(=O)(O)OP(=O)(O)O)[C@@H](O)[C@H]3O)c(=O)[nH]2)c1`, for which the values for the EC50 at P2Y purinoceptor 4 [4], on P2Y purinoceptor 6 [2] and on P2Y purinoceptor 2 [5] were 952 nM, 100 nM and 3900 nM, respectively.

In the case of `O=c1[nH]/c(=N\OCc2ccccc2)ccn1[C@@H]1O[C@H](COP(=O)(O)OP(=O)(O)O)[C@@H](O)[C@H]1O`, the EC50 at P2Y purinoceptor 6 [2] (1321-n1) is 26 nM.

With `N=c1ccc2c(-c3ccc(C(=O)NCCCCCCn4cc(CCC#Cc5cccc(CO/N=c6/ccn([C@@H]7O[C@H](COP(=O)(O)O)[C@@H](O)[C@H]7O)c(=O)[nH]6)c5)nn4)cc3C(=O)O)c3ccc(N)c(S(=O)(=O)O)c3oc-2c1S(=O)(=O)O`, the result at P2Y purinoceptor 6 [8] was inactive.

With `C#CCCCOP(=O)(O)OP(=O)(O)OP(=O)(O)OC[C@H]1O[C@@H](n2cc/c(=N/OCc3ccccc3)[nH]c2=O)[C@H](O)[C@@H]1O`, the EC50 at P2Y purinoceptor 6 [2] was greater than 10000 nM. Also, the Activity on P2Y purinoceptor 4 [3] was less than 50%.
